# Experimental data as given in PubChem BioAssay.
# Calls of active or inactive are those of the source.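 The calls were made as follows, unless noted: active = mean duplicate potentiation above the buffer control mean plus 5 SD of buffer wells; inactive = the rest.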
# Experiments:
# [1] = thallium flux activation in parental CHO cells, counter-screen for KCNQ1 potentiator project (AID 493006;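 active = duplicate-averaged activation above buffer control mean plus 5 SD of those controls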); settings: parental CHO-K1 cells, FluxOR thallium flux, at 10 µM; hits give high values
# How it was run: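 Assay system: Untransfected host CHO-K1 cells with FluxOR thallium dye | Probe or stimulus: Potassium/thallium depolarization pulse | Schedule: Overnight 37 °C plating, 90 min RT dye, 20 min compound | Detection: Kinetic thallium-flux fluorescence | Read-out: Max-minus-min fluorescence over baseline, percent of buffer-to-R-L3 span | Benchmarks: Low control buffer, high control R-L3 activator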
# [2] = biological target: Potassium voltage-gated channel subfamily KQT member 1 (Homo sapiens) (UniProt P51787); assay: KCNQ1 potassium channel potentiators, confirmation, FluxOR thallium flux, CHO cells, duplicates (AID 493007;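 active = potentiation averaged over duplicate wells exceeding buffer-only control mean by more than 3 SD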;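 as to outcome: cells depolarized by a potassium plus thallium sulfate stimulus after compound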); settings: KCNQ1 cell line, FluxOR thallium flux fluorescence, at 10 µM; hits give high values, % of reference activator effect, buffer zero
# How it was run: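 Material: KCNQ1-expressing CHO cell line; Incubation: FluxOR dye loading 90 min, compound exposure 20 min, room temperature; Detection: FluxOR Tl+ flux fluorescence, 10 s baseline plus 110 s recording; Read-out: percent activation between buffer and R-L3 responses; Control set: buffer-only wells as 0% and R-L3 activator as 100%; Replication: duplicate wells per compound.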
# [3] = biological target: Potassium voltage-gated channel subfamily KQT member 2 (Rattus norvegicus) (UniProt O88943); assay: rat KCNQ2 channel potentiation, selectivity assay for KCNQ1 potentiator project, KCNQ2-CHO-K1 cells (AID 493009); settings: FluxOR thallium flux fluorescence, at 10 µM; hits give high values, scaled: buffer 0, activator control 100;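 also: assay conditions were tuned for KCNQ1 rather than KCNQ2 modulators; signal is max minus min fluorescence divided by baseline after thallium stimulus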
# [4] = biological target: Potassium voltage-gated channel subfamily KQT member 1 (Homo sapiens) (UniProt P51787); assay: KCNQ1 channel current potentiators, confirmation, orthogonal assay for KCNQ1 potentiator project, IonWorks patch clamp, KCNQ1-CHO cells (AID 493184;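 active = current rise at least 3 SD above the untreated control mean in each of two repeat wells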;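 as to current potentiation: percent change of the same well's current before compound addition so 0% = no change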); settings: automated patch clamp current, at 10 µM; hits give high values
# How it was run: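 assay system = KCNQ1-expressing CHO cells | medium = external bath solution at pH 7.4 | probe or stimulus = 2,000 ms depolarization, -90 to +40 mV | compound dosing = 10 µM final, single point | measured by = automated voltage clamp, amphotericin B perforated patch | measure = percent current increase versus pre-compound level | replication = duplicates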
# Sequence of Potassium voltage-gated channel subfamily KQT member 1 (Homo sapiens) (P51787 whole entry, looked up): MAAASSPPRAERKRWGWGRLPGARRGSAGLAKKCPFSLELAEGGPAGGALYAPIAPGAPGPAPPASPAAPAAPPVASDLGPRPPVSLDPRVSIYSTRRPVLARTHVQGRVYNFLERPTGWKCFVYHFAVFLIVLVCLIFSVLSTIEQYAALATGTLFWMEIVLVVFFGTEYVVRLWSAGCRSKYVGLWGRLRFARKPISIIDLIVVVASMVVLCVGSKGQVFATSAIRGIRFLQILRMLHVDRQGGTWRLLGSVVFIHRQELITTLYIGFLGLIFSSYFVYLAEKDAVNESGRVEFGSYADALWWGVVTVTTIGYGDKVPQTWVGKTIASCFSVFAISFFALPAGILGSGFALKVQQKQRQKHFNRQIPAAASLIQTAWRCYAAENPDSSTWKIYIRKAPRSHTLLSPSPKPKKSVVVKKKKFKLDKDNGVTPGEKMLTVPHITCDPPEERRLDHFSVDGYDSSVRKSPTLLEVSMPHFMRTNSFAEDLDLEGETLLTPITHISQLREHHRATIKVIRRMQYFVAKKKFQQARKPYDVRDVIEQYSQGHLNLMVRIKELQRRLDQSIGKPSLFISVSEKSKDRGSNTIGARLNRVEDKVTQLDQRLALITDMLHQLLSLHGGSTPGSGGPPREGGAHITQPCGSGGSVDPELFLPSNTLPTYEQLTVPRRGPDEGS
# Sequence of Potassium voltage-gated channel subfamily KQT member 2 (Rattus norvegicus) (O88943 whole entry, looked up): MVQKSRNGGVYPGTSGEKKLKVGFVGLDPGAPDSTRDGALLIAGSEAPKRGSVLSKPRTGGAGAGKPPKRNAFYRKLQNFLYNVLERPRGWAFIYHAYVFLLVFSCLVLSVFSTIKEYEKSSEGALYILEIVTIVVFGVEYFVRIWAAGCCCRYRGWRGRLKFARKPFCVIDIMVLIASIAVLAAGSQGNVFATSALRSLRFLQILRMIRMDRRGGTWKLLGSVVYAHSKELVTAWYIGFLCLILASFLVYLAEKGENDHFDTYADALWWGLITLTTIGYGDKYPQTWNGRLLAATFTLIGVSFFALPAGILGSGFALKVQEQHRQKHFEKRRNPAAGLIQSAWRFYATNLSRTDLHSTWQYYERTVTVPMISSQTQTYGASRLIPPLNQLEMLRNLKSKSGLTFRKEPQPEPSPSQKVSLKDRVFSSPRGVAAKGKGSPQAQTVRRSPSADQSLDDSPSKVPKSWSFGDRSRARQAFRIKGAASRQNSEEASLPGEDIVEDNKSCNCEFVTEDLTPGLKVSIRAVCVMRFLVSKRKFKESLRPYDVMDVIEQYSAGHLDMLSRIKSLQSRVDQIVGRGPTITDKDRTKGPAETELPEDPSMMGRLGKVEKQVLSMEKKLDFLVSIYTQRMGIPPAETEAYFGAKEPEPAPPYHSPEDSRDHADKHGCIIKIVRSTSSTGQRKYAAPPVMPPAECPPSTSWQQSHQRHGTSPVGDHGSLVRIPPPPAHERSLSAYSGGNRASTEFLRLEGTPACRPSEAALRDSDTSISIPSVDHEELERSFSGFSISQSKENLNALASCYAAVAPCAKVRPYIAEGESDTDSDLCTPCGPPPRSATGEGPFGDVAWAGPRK
SMILES,outcome [1],outcome [2],outcome [3],current potentiation [4],activation [1],potentiation [2],potentiation [3],outcome [4]
CC1Cc2cc(/C=C3/SC(=S)NC3=O)ccc2O1 (configuration not stated),inactive,inactive,inactive,24.4% (active),–,–,–,–
CCn1c(SC(C)C(=O)O)nc2sc3c(c2c1=O)CCC3 (configuration not stated),–,–,–,–,203% (active),42.5% (active),230% (active),inactive
N#Cc1ccc(-c2nc3ccc(Br)cc3c(=O)n2O)cc1,–,–,–,–,300% (active),120% (active),354% (active),inactive
Fc1ccccc1C(c1nnnn1C1CCCC1)N1CCN(Cc2ccccc2)CC1 (configuration not stated),inactive,inactive,inactive,–,–,–,–,inactive
CCOC(=O)/C(=C\c1cccnc1)C(=O)c1cc(C(C)=O)c(Nc2ccccc2)s1,inactive,inactive,inactive,–,–,–,–,inactive
Cc1ccc(-c2nc3ccc(Cl)cc3c(=O)n2O)cc1,–,–,–,–,558% (active),221% (active),523% (active),inactive
COc1ccc(NC(=O)C(=O)NNC(=O)C(C)Oc2ccc(Cl)cc2Cl)cc1 (configuration not stated),–,–,–,–,481% (active),177% (active),492% (active),inactive
COC(=O)c1c(NC(=O)CC2SC(N)=NC2=O)sc2c1CCC(C)C2 (configuration not stated),inactive,inactive,inactive,–,–,–,–,inactive
O=C(O)c1ccccc1C(=O)NNc1ccc(Cl)cc1,inactive,inactive,inactive,–,–,–,–,inactive
CCCc1c(C)[nH]c2ccc(NC(C)=O)cc2c1=O,inactive,inactive,inactive,–,–,–,–,inactive
CC(=O)NC(C1C(=O)CC(C)(C)CC1=O)(C(F)(F)F)C(F)(F)F,inactive,inactive,inactive,–,–,–,–,inactive
CCOC(=O)c1[nH]c(C=O)c(C(=O)OCC)c1C,inactive,inactive,inactive,–,–,–,–,inactive
CCCCN(CCCC)C(=S)N/N=C/c1c(C)[nH]n(-c2ccccc2)c1=O,–,–,–,–,198% (active),123% (active),239% (active),inactive
CC(C)CN1C(=O)/C(=C/c2cccs2)NC1=S,–,–,–,–,392% (active),180% (active),450% (active),inactive
O=C(NC(=S)N1CCN(c2nc(-c3ccccc3)cs2)CC1)c1cncc(Br)c1,–,–,–,–,384% (active),223% (active),505% (active),inactive
O=C(NC(=S)Nc1nc2ccccc2s1)c1cccs1,–,–,–,–,400% (active),180% (active),389% (active),inactive
Cc1ccc(N=Cc2cc(Br)cc(Cl)c2O)cc1,–,–,–,–,201% (active),19% (active),142% (active),inactive

SMILES,outcome [1],outcome [2],outcome [3],current potentiation [4],activation [1],potentiation [2],potentiation [3],outcome [4]
Cc1cccc(C)c1NC(=S)NC(=O)c1ccc(Br)o1,–,–,–,–,394% (active),122% (active),412% (active),inactive
COC(=O)c1sc(NC(=S)NC(=O)c2ccccc2C)nc1C,–,–,–,–,187% (active),50% (active),204% (active),inactive
O=S(=O)(NC(=S)NC1CCCCC1)c1ccc(Br)cc1,–,–,–,–,200% (active),52% (active),190% (active),inactive
Cc1ccc(CSc2nc3ccccc3c(=O)n2CCCC(=O)NCc2ccco2)cc1,inactive,inactive,inactive,–,–,–,–,inactive
Fc1cccc2sc(Nc3nnc(-c4ccccc4)o3)nc12,–,–,–,–,531% (active),198% (active),481% (active),inactive
COc1ccc2oc(C(=O)OCC(=O)N3CC(C)OC(C)C3)c(C)c2c1 (configuration not stated),inactive,inactive,inactive,–,–,–,–,inactive
O=c1sc(N2CCN(c3ccccc3F)CC2)nc2ccsc12,inactive,inactive,inactive,–,–,–,–,inactive
Cc1snnc1C(=O)NC(=S)Nc1ccccc1,–,–,–,–,205% (active),90% (active),270% (active),inactive
COC(=O)c1c(N)sc2c1CCN(c1ncc(C(F)(F)F)cc1Cl)C2,inactive,inactive,–,–,–,–,142% (active),inactive
CC(C)NC(=O)C1CCN(c2ccc(S(=O)(=O)N3CCOCC3)cc2Cl)CC1,inactive,inactive,inactive,–,–,–,–,inactive
CC(C)[N+]1(C)[C@@H]2CC[C@H]1CC(OC(=O)C(CO)c1ccccc1)C2 (some centres not stated),inactive,inactive,inactive,–,–,–,–,inactive
CCOc1ccc(NC(=O)Cn2nnc(-c3ccccc3NC(=O)c3cccs3)n2)cc1,inactive,inactive,inactive,–,–,–,–,inactive
O=C(Nc1nnc(-c2ccc3c(c2)CCCC3)o1)c1ccc(Cl)cc1Cl,–,–,–,–,374% (active),176% (active),442% (active),inactive
Cc1cc(C)nc(CCNC(=O)c2cc(COc3ccccc3)on2)n1,inactive,inactive,inactive,–,–,–,–,inactive
O=C(CN1CCCC1)Nc1ccc2c(c1)CCC2,inactive,inactive,inactive,–,–,–,–,inactive
CCCN(CCC)CCNC(=O)Cn1cnc2sc(C)c(S(=O)(=O)N3CCOCC3)c2c1=O,inactive,inactive,inactive,–,–,–,–,inactive
